# Reference: ChEMBL document CHEMBL3045496, “Antifeedant activity of ethanolic extract from Flourensia oolepis and isolation of pinocembrin as its active principle compound” (2009)
# The source made the active and inactive calls. No cut-off for these calls is given here.
# Experiments:
# Epilachna [1] = test: Antifeedant activity against third-instar Epilachna paenulata measured assessed per cm2 leaf disk; type: functional
# Spodoptera litura = test: Antifeedant activity against third-instar Spodoptera litura assessed per cm2 leaf disk; type: functional
# Epilachna [2] = test: Antifeedant activity against third-instar Epilachna paenulata measured assessed per cm2 leaf disk after 24 hr by leaf disk choice test; type: functional
# Procedure, shortened: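 Two Cucurbita maxima seedling cotyledons in a Petri dish under a glass disk with two 1 cm2 holes: one solvent-treated, one solvent-control. A single larva is placed equidistant between them and feeds for 24 h. Area eaten is estimated visually by quarters, always by the same operator. AI% = [1−(T/C)]×100; means of 10 replicates.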
# Xanthogaleruca luteola [3] = test: Antifeedant activity against adult Xanthogaleruca luteola assessed per cm2 leaf disk after 24 hr by leaf-disk choice test
# Epilachna [4] = test: Antifeedant activity against third-instar Epilachna paenulata measured at 10 ug/cm2 leaf disk after 24 hr by leaf-disk choice test relative to control; type: functional
# Xanthogaleruca luteola [5] = test: Antifeedant activity against adult Xanthogaleruca luteola measured at 50 ug/cm2 leaf disk after 24 hr by leaf-disk choice test relative to control
# Spodoptera frugiperda [6] = test: Antifeedant activity against third-instar Spodoptera frugiperda (fall armyworm) measured at 50 ug/cm2 leaf disk after 3 to 4 hr by leaf-disk choice test relative to control; type: functional
# Procedure, shortened: (§1)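 Two-choice leaf-disk assay with third-instar larvae collected in the field and kept on pumpkin for 2–3 days beforehand. Treated and solvent-control 1 cm2 disks of C. maxima cotyledon are offered together, and the area of each consumed (0–100%) is scored visually by quarters by the same operator. AI% = [1−(T/C)]×100; means of 10 replicates.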
# Xanthogaleruca luteola [7] = test: Antifeedant activity against adult Xanthogaleruca luteola measured at 1 ug/cm2 leaf disk after 24 hr by leaf-disk choice test relative to control
# Epilachna [8] = test: Antifeedant activity against third-instar Epilachna paenulata measured at 100 ug/cm2 leaf disk after 24 hr by leaf-disk choice test relative to control; type: functional
# Spodoptera frugiperda [9] = test: Antifeedant activity against third-instar Spodoptera frugiperda (fall armyworm) measured at 100 ug/cm2 leaf disk after 3 to 4 hr by leaf-disk choice test relative to control; type: functional; procedure, shortened: as §1
# Epilachna [10] = test: Antifeedant activity against third-instar Epilachna paenulata measured at 1 ug/cm2 leaf disk after 24 hr by leaf disk choice test relative to control; type: functional
# Xanthogaleruca luteola [11] = test: Antifeedant activity against adult Xanthogaleruca luteola measured at 10 ug/cm2 leaf disk after 24 hr by leaf-disk choice test relative to control
# Epilachna [12] = test: Antifeedant activity against third-instar Epilachna paenulata measured at 50 ug/cm2 leaf disk after 24 hr by leaf-disk choice test relative to control; type: functional
# Epilachna [13] = test: Antifeedant activity against third-instar Epilachna paenulata measured at 5 ug/cm2 leaf disk after 24 hr by leaf-disk choice test relative to control; type: functional
# Spodoptera frugiperda [14] = test: Antifeedant activity against third-instar Spodoptera frugiperda (fall armyworm) measured at 5 ug/cm2 leaf disk after 3 to 4 hr by leaf-disk choice test relative to control; type: functional; procedure, shortened: as §1
# Xanthogaleruca luteola [15] = test: Antifeedant activity against adult Xanthogaleruca luteola measured at 5 ug/cm2 leaf disk after 24 hr by leaf-disk choice test relative to control
# Xanthogaleruca luteola [16] = test: Antifeedant activity against adult Xanthogaleruca luteola measured at 100 ug/cm2 leaf disk after 24 hr by leaf-disk choice test relative to control
# Spodoptera frugiperda [17] = test: Antifeedant activity against third-instar Spodoptera frugiperda (fall armyworm) assessed per cm2 leaf disk after 3 to 4 hr by leaf-disk choice test; type: functional
# Spodoptera frugiperda [18] = test: Antifeedant activity against third-instar Spodoptera frugiperda (fall armyworm) measured at 10 ug/cm2 leaf disk after 3 to 4 hr by leaf-disk choice test relative to control; type: functional; procedure, shortened: as §1
structure (smiles),measurement,setting,value
CC(=O)O[C@@H]1C[C@H](O)[C@@]23COC(O)[C@]1(C)[C@@H]2C[C@@H](O)[C@]1(C)[C@@H]3[C@H](O)C(=O)[C@@]2(C)[C@H](c3ccoc3)C[C@H]3O[C@@]312 (some centres not stated) [MELIARTENIN],ED50,Epilachna [1],0.8 µg
O=c1c(O)c(-c2ccc(O)c(O)c2)oc2cc(O)cc(O)c12 [QUERCETIN],Activity,Spodoptera litura,inactive
same,ED50,Epilachna [2],9.26 µg
same,ED50,Xanthogaleruca luteola [3],178.52 µg
O=c1cc(-c2ccccc2)oc2cc(O)cc(O)c12 [CHRYSIN],ED50,Spodoptera litura,635 µg
C[C@@H]1CC[C@H]2[C@@H](C)C(=O)O[C@@H]3O[C@@]4(C)CC[C@@H]1[C@]32OO4 [ARTEMISININ],ED50,Epilachna [1],14.7 µg
O=C1C[C@@H](c2ccc(O)cc2)Oc2cc(O)cc(O)c21 [NARINGENIN],ED50,Epilachna [2],160.15 µg
C/C=C(\C)C(=O)O[C@H]1C[C@@H](OC(C)=O)[C@@]2(C(=O)OC)CO[C@H]3[C@@H](O)[C@@](C)([C@]45O[C@@]4(C)[C@@H]4C[C@H]5O[C@@H]5OC=C[C@@]54O)[C@H]4[C@]1(CO[C@]4(O)C(=O)OC)[C@@H]32 [AZADIRACHTIN A],ED50,Epilachna [2],0.59 µg
COc1ccc(-c2oc3c(OC)c(OC)c(OC)c(O)c3c(=O)c2OC)cc1 [5-HYDROXYAURANETIN],ED50,Spodoptera litura,42.8 µg
COc1c(OC)c(O)c2c(=O)c(OC)c(-c3ccccc3)oc2c1OC,ED50,Spodoptera litura,7.16 µg
O=C1C[C@@H](c2ccccc2)Oc2cc(O)cc(O)c21 [PINOCEMBRIN],AFI,Epilachna [4],62%
same,AFI,Xanthogaleruca luteola [5],94%
same,AFI,Spodoptera frugiperda [6],91%
same,AFI,Xanthogaleruca luteola [7],0%
same,AFI,Epilachna [8],99.1%
same,AFI,Spodoptera frugiperda [9],92%
same,ED50,Epilachna [2],7.98 µg
same,AFI,Epilachna [10],12%
same,AFI,Xanthogaleruca luteola [11],62%
same,ED50,Xanthogaleruca luteola [3],6.13 µg
same,AFI,Epilachna [12],90%
same,AFI,Epilachna [13],21%
same,AFI,Spodoptera frugiperda [14],21%
same,AFI,Xanthogaleruca luteola [15],62%
same,AFI,Xanthogaleruca luteola [16],98%
same,ED50,Spodoptera frugiperda [17],8.86 µg
same,AFI,Spodoptera frugiperda [18],70%
C=C(C)[C@H]1Cc2c(ccc3c2O[C@@H]2COc4cc(OC)c(OC)cc4[C@@H]2C3=O)O1 [ROTENONE],ED50,Spodoptera litura,59.1 µg
CC(=O)O[C@@H]1C[C@H](O)[C@@]23CO[C@@H](O)[C@]1(C)[C@@H]2C[C@@H](O)[C@]1(C)[C@@H]3C(=O)[C@H](OC(C)=O)[C@@]2(C)[C@H](c3ccoc3)C[C@H]3O[C@]321 [TOOSENDANIN],ED50,Epilachna [1],3.69 µg
Oc1cc(O)c2c(c1)OC(c1ccc(O)c(O)c1)C(O)C2 (configuration not stated) [CATECHIN],ED50,Epilachna [2],47.6 µg
same,ED50,Xanthogaleruca luteola [3],50.22 µg
O=c1cc(-c2ccccc2)oc2ccccc12 [FLAVONE],ED50,Spodoptera litura,24.6 µg
